≈ marks a conversion by molar mass, not a printed value. Where “and” joins values, the source holds several entries; their conditions need not be identical. Identical values can stand only once. Entries after “also recorded” stand apart in the source; their conditions may differ.
What was measured:
M5717-resistant mutants = conditions: pyronaridine partnered with M5717; cited from earlier work
CYP3A4 = conditions: preclinical studies, no reference given; cited from earlier work
[1] = SAD: M5717 whole-blood pharmacokinetics; type: in vivo, human; conditions: for Vd/F / half-life / AUC(0-inf) / AUC(0-t): whole blood; for AUC(0-t): SAD 2100 mg oral, N=1
[2] = Single ascending dose study; type: in vivo, human
Plasmodium falciparum [3] = test: VIS: parasite clearance kinetics and recrudescence; type: in vivo; conditions: for PRR48 (95% CI), second phase: cohort estimate
Method in brief: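 Volunteers were given about 2800 viable P falciparum-infected erythrocytes intravenously on day −8. Parasitaemia was measured by qPCR of the 18S rRNA gene, twice daily from day 4 after inoculation. A single fasted oral dose (150, 400 or 800 mg) was given when parasitaemia was expected to reach ≥5000 parasites/mL. […] Recrudescence was followed to day 28; artemether–lumefantrine was given on recrudescence or at day 21.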

Plasmodium falciparum [4] = conditions: cited from earlier work
[5] = VIS: M5717 whole-blood pharmacokinetics; type: in vivo; conditions: human, po
Method in brief: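 Healthy malaria-naive adults (18–55 y) were inoculated intravenously with about 2800 viable P falciparum-infected erythrocytes on day −8. On day 1 they took a single oral capsule dose (150, 400 or 800 mg) with 250 mL water after fasting ≥8 h, with no food until 4 h. The test compound was measured in whole blood (LLOQ 1 ng/mL), giving AUC0–∞, apparent terminal t½ and Vz/F.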

[6] = Volunteer infection study; type: in vivo, human
Method in brief: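 Intravenously inoculated, blood-stage P falciparum-infected healthy volunteers received one fasted oral dose (150, 400 or 800 mg). They stayed in the clinic until day 4, then attended outpatient follow-up to day 44.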

Plasmodium spp = conditions: cited from earlier work
[7] = oral administration of 3–5 mg/kg; cited from earlier work
[8] = SAD 2100 mg single oral dose, N=1
[9] = SAD, all 49 participants dosed with M5717

COc1ccc2nc3cc(Cl)ccc3c(Nc3cc(CN4CCCC4)c(O)c(CN4CCCC4)c3)c2n1 [pyronaridine]
Selection of M5717-resistant mutants (M5717-resistant mutants): prevented selection of M5717-resistant mutants

O=C(NCCN1CCCC1)c1cc(-c2ccc(CN3CCOCC3)cc2)nc2ccc(F)cc12 [M5717]
Active or toxic metabolites (CYP3A4): no active or toxic metabolites identified | Time of peak whole-blood concentration after dosing ([1]; across dose levels, SAD and VIS): approximately 2 h | Time with M5717 concentration at least 3 ng/mL in all participants ([1]; doses of 150 mg and higher): at least 168 h | Time with M5717 concentration 10 ng/mL or higher in all participants ([1]; doses of 400 mg or higher): at least 168 h | Terminal half-life predicted before the study ([1]; human, prediction before the study): 250 h | Vd/F ([1]; human, oral): 5880 to 9510 L | half-life ([1]; human, oral): 106 to 193 h | half-life ([1]; human, oral, 200 mg): 133 to 145 h | AUC(0-inf) ([1]; human, po, 50 mg): 997 ng·h/mL | Vd/F ([1]; human, po, 50 mg): 7640 L | half-life ([1]; human, po, 50 mg): 133 h | AUC(0-inf) ([1]; human, po, 100 mg): 1710 ng·h/mL | Vd/F ([1]; human, po, 100 mg): 8890 L | half-life ([1]; human, po, 100 mg): 133 h | AUC(0-inf) ([1]; human, po, 200 mg): 3500 ng·h/mL | Vd/F ([1]; human, po, 200 mg): 9510 L | half-life ([1]; human, po, 200 mg): 145 h | Vd/F ([1]; human, po, 400 mg): 7100 L | half-life ([1]; human, po, 400 mg): 155 h | Vd/F ([1]; human, po, 600 mg): 7160 L | half-life ([1]; human, po, 600 mg): 181 h | Vd/F ([1]; human, po, 1000 mg): 6770 L | half-life ([1]; human, po, 1000 mg): 169 h | Vd/F ([1]; human, po, 1250 mg): 6830 L | half-life ([1]; human, po, 1250 mg): 180 h | Vd/F ([1]; human, po, 1800 mg): 7060 L | half-life ([1]; human, po, 1800 mg): 181 h | AUC(0-inf) ([1]; human, po, 2100 mg): 43000 ng·h/mL | Vd/F ([1]; human, po, 2100 mg): 7870 L | half-life ([1]; human, po, 2100 mg): 140 h | AUC(0-t) ([1]; human, po, 2100 mg, AUC0–144h): 27200 ng·h/mL | AUC(0-t) ([1]; human, po, 2100 mg, AUC0–t): 42200 ng·h/mL | M5717-related dizziness ([2]; 1800 mg only): three | M5717-related blurred vision ([2]; 1800 mg or 2100 mg groups only): four | M5717-related oral hypoesthesia ([2]; 1800 mg or 2100 mg groups only): three | Any adverse event ([2]; SAD 50 mg single oral dose): 6 (100%) n (%) | Moderate adverse event (grade 2) ([2]; SAD 50 mg single oral dose): 1 (17%) n (%) | Moderate adverse event (grade 2) related to study treatment ([2]; SAD 50 mg single oral dose): 0 n (%) | Severe adverse event (grade 3) ([2]; SAD 50 mg single oral dose): 1 (17%) n (%) | Any adverse event ([2]; SAD 100 mg single oral dose): 5 (83%) n (%) | Moderate adverse event (grade 2) ([2]; SAD 100 mg single oral dose): 1 (17%) n (%) | Moderate adverse event (grade 2) related to study treatment ([2]; SAD 100 mg single oral dose): 0 n (%) | Severe adverse event (grade 3) ([2]; SAD 100 mg single oral dose): 0 n (%) | Any adverse event ([2]; SAD 200 mg single oral dose): 3 (50%) n (%) | Moderate adverse event (grade 2) ([2]; SAD 200 mg single oral dose): 0 n (%) | Moderate adverse event (grade 2) related to study treatment ([2]; SAD 200 mg single oral dose): 0 n (%) | Severe adverse event (grade 3) ([2]; SAD 200 mg single oral dose): 0 n (%) | Any adverse event ([2]; SAD 400 mg single oral dose): 4 (67%) n (%) | Moderate adverse event (grade 2) ([2]; SAD 400 mg single oral dose): 0 n (%) | Moderate adverse event (grade 2) related to study treatment ([2]; SAD 400 mg single oral dose): 0 n (%) | Severe adverse event (grade 3) ([2]; SAD 400 mg single oral dose): 0 n (%) | Any adverse event ([2]; SAD 600 mg single oral dose): 3 (50%) n (%) | Moderate adverse event (grade 2) ([2]; SAD 600 mg single oral dose): 1 (17%) n (%) | Moderate adverse event (grade 2) related to study treatment ([2]; SAD 600 mg single oral dose): 0 n (%) | Severe adverse event (grade 3) ([2]; SAD 600 mg single oral dose): 0 n (%) | Any adverse event ([2]; SAD 1000 mg single oral dose): 4 (67%) n (%) | Moderate adverse event (grade 2) ([2]; SAD 1000 mg single oral dose): 0 n (%) | Moderate adverse event (grade 2) related to study treatment ([2]; SAD 1000 mg single oral dose): 0 n (%) | Severe adverse event (grade 3) ([2]; SAD 1000 mg single oral dose): 0 n (%) | Any adverse event ([2]; SAD 1250 mg single oral dose): 5 (83%) n (%) | Moderate adverse event (grade 2) ([2]; SAD 1250 mg single oral dose): 1 (17%) n (%) | Moderate adverse event (grade 2) related to study treatment ([2]; SAD 1250 mg single oral dose): 1 (17%) n (%) | Severe adverse event (grade 3) ([2]; SAD 1250 mg single oral dose): 0 n (%) | Any adverse event ([2]; SAD 1800 mg single oral dose): 6 (100%) n (%) | Moderate adverse event (grade 2) ([2]; SAD 1800 mg single oral dose): 0 n (%) | Moderate adverse event (grade 2) related to study treatment ([2]; SAD 1800 mg single oral dose): 0 n (%) | Severe adverse event (grade 3) ([2]; SAD 1800 mg single oral dose): 0 n (%) | Any adverse event [2, 8]: 1 (100%) n (%) | Any adverse event related to study treatment [2, 8]: 1 (100%) n (%) | Moderate adverse event (grade 2) [2, 8]: 1 (100%) n (%) | Moderate adverse event (grade 2) related to study treatment [2, 8]: 1 (100%) n (%) | Severe adverse event (grade 3) [2, 8]: 0 n (%) | Serious adverse events ([2]; SAD and VIS): No adverse event was serious; also recorded: No serious adverse events | Severity of adverse events related to M5717 ([2]; SAD and VIS): mild or moderate | Vital signs, ECGs, clinical laboratory parameters ([2]; SAD and VIS): No dose-related trends | Participants with adverse events related to M5717 [2, 9]: 12 (24%) n (%) | Participants with at least one adverse event [2, 9]: 37 (76%) n (%) | Dose up to which M5717 is well tolerated ([2]; single oral dose, healthy adults): ≤ 1250 mg | Time of recrudescence after M5717 dosing (Plasmodium falciparum [3]; VIS 150 mg, individual participants): 10 days and 11 days and 19 days | Recrudescence incidence (Plasmodium falciparum [3]; VIS 150 mg, six participants): 50% | PRR48 (95% CI), second phase (Plasmodium falciparum [3]; VIS 400 mg single oral dose, N=6): 5127 (1006 to 26 132) | Time of recrudescence after M5717 dosing (Plasmodium falciparum [3]; VIS 400 mg, both participants): 12 days | Recrudescence incidence (Plasmodium falciparum [3]; VIS 400 mg, eight participants): 25% | PRR48 (95% CI), second phase (Plasmodium falciparum [3]; VIS 800 mg single oral dose, N=7): 436 (179 to 1061) | Recrudescence (Plasmodium falciparum [3]; VIS 800 mg, up to 21 days after dosing): No recrudescence | Duration of initial slow parasite clearance phase (Plasmodium falciparum [3]; VIS 150, 400, 800 mg): 35 to 55 h | Parasite clearance following M5717 dosing (Plasmodium falciparum [3]; VIS 150, 400, 800 mg): all participants | Potency against Plasmodium falciparum (Plasmodium falciparum [4]): nanomolar potency | AUC(0-inf) ([5]; 150 mg): 3100 ng·h/mL | Vd/F ([5]; 150 mg): 5880 L | half-life ([5]; 150 mg): 106 h | Vd/F ([5]; 400 mg): 6530 L | half-life ([5]; 400 mg): 146 h | Vd/F ([5]; 800 mg): 8890 L | half-life ([5]; 800 mg): 193 h | Any adverse event ([6]; VIS 150 mg single oral dose): 6 (100%) n (%) | Any adverse event related to study treatment ([6]; VIS 150 mg single oral dose): 0 n (%) | Moderate adverse event (grade 2) ([6]; VIS 150 mg single oral dose): 2 (33%) n (%) | Moderate adverse event (grade 2) related to study treatment ([6]; VIS 150 mg single oral dose): 0 n (%) | Severe adverse event (grade 3) ([6]; VIS 150 mg single oral dose): 0 n (%) | Any adverse event ([6]; VIS 400 mg single oral dose): 8 (100%) n (%) | Moderate adverse event (grade 2) ([6]; VIS 400 mg single oral dose): 3 (38%) n (%) | Moderate adverse event (grade 2) related to study treatment ([6]; VIS 400 mg single oral dose): 0 n (%) | Severe adverse event (grade 3) ([6]; VIS 400 mg single oral dose): 0 n (%) | Any adverse event ([6]; VIS 800 mg single oral dose): 7 (88%) n (%) | Any adverse event related to study treatment ([6]; VIS 800 mg single oral dose): 0 n (%) | Moderate adverse event (grade 2) ([6]; VIS 800 mg single oral dose): 2 (25%) n (%) | Moderate adverse event (grade 2) related to study treatment ([6]; VIS 800 mg single oral dose): 0 n (%) | Severe adverse event (grade 3) ([6]; VIS 800 mg single oral dose): 1 (13%) n (%) | Participants with at least one adverse event after M5717 dosing ([6]; VIS, all 22 participants): 21 (95%) n (%) | Minimum inhibitory concentration (MIC) (Plasmodium spp; estimated in mice): 3 ng/mL (≈ 6.49 nM) | Minimum parasiticidal concentration (Plasmodium spp; estimated in mice): 10 ng/mL | Lag in antimalarial activity (Plasmodium spp; in vitro and in the mouse efficacy model): 24 to 48 h | Half-life in preclinical animal studies [7]: 18 to 20 h

From article PMC8612936 (The Lancet. Infectious Diseases, 2021)
